# Assays:
# RXF 393 = assay: Antiproliferative activity against human RXF393 cells by SRB assay; format: functional
# In short: (§1)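 Tested in the NCI in vitro human tumor cell line screen, run by the National Cancer Institute. Each compound was given at five concentrations (100, 10, 1.0, 0.1 and 0.01 μM). GI50 is the drug concentration that reduces growth of treated cells to half that of control cells during drug incubation, judged from the SRB signal.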
# MCF7 = assay: Cytotoxicity against human MCF7 cells; format: cell-based
# HCT-15 [1] = assay: Cytotoxicity against human HCT15 cells; format: cell-based
# In short: (§2)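 Tested in the NCI in vitro disease-oriented human tumour cell line screen, with screening performed by NCI. Growth was read by SRB signal over the drug incubation period at five concentrations: 100, 10, 1.0, 0.1 and 0.01 μM. GI50 is the concentration that reduces growth of treated cells to half that of control cells.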
# OVCAR-8 [2] = assay: Antiproliferative activity against human OVCAR8 cells by SRB assay; format: functional; in short: as §1
# SF-268 = assay: Cytotoxicity against human SF268 cells; format: cell-based; in short: as §2
# TK-10 [3] = assay: Cytotoxicity against human TK10 cells; format: cell-based
# In short: (§3)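 Screened by NCI in its in vitro disease-oriented human tumour cell line panel. Compounds tested at five concentrations (100, 10, 1.0, 0.1 and 0.01 μM). Growth read by sulforhodamine B (SRB) signal. GI50 is the concentration reducing growth of treated cells to half that of control cells during the drug incubation.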
# IGROV-1 = assay: Antiproliferative activity against human IGROV1 cells by SRB assay; format: functional; in short: as §1
# MDA-MB-468 = assay: Antiproliferative activity against human MDA-MB-468 cells by SRB assay; format: functional; in short: as §1
# UACC-257 [4] = assay: Antiproliferative activity against human UACC257 cells by SRB assay; format: functional
# In short: (§4)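 Cell growth was tested in the NIH in vitro disease-oriented human tumor cell line screen, which NCI ran for these compounds. Compounds were tested at five concentrations (100, 10, 1.0, 0.1 and 0.01 μM), and growth was read by SRB signal. GI50 is the drug concentration that reduces growth of treated cells to half that of control cells during drug incubation.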
# [5] = Cytotoxicity against human Hs 578T cells; format: cell-based
# SW-620 = assay: Antiproliferative activity against human SW620 cells by SRB assay; format: functional; in short: as §4
# UO-31 = assay: Cytotoxicity against human UO31 cells; format: cell-based; in short: as §3
# A498 [6] = assay: Antiproliferative activity against human A498 cells by SRB assay; format: functional; in short: as §1
# T47D = assay: Cytotoxicity against human T47D cells; format: cell-based; in short: as §3
# SK-MEL-5 = assay: Cytotoxicity against human SK-MEL-5 cells; format: cell-based
# DU-145 = assay: Antiproliferative activity against human DU145 cells by SRB assay; format: functional; in short: as §1
# UACC-257 [7] = assay: Cytotoxicity against human UACC257 cells; format: cell-based; in short: as §3
# SNB-19 = assay: Cytotoxicity against human SNB19 cells; format: cell-based; in short: as §3
# TK-10 [8] = assay: Antiproliferative activity against human TK10 cells by SRB assay; format: functional; in short: as §4
# HCT-15 [9] = assay: Antiproliferative activity against human HCT15 cells by SRB assay; format: functional; in short: as §1
# OVCAR-8 [10] = assay: Cytotoxicity against human OVCAR8 cells; format: cell-based
# A498 [11] = assay: Cytotoxicity against human A498 cells; format: cell-based
# KM12 = assay: Cytotoxicity against human KM12 cells; format: cell-based
# 786-0 = assay: Antiproliferative activity against human 786-0 cells by SRB assay; format: functional; in short: as §1
# NCI-H226 = assay: Antiproliferative activity against human NCI-H226 cells by SRB assay; format: functional; in short: as §1
# SF-539 = assay: Antiproliferative activity against human SF539 cells by SRB assay; format: functional; in short: as §1
# COLO 205 = assay: Antiproliferative activity against human COLO205 cells by SRB assay; format: functional; in short: as §1
# Malme-3M = assay: Antiproliferative activity against human MALME-3M cells by SRB assay; format: functional; in short: as §1
# NCI-H23 = assay: Antiproliferative activity against human NCI-H23 cells by SRB assay; format: functional; in short: as §1
compound,measurement,setting,value
O=C(/C=C/c1ccc(CN(CCO)CCc2c[nH]c3ccccc23)cc1)NO [DACINOSTAT],GI50,RXF 393,< 10 nM
same,LC50,MCF7,> 100000 nM
same,LC50,HCT-15 [1],56400 nM
same,GI50,OVCAR-8 [2],450 nM
same,LC50,SF-268,92100 nM
same,LC50,TK-10 [3],> 100000 nM
same,GI50,IGROV-1,187 nM
same,GI50,MDA-MB-468,452 nM
same,GI50,UACC-257 [4],393 nM
same,LC50,[5],> 100000 nM
same,GI50,SW-620,478 nM
same,LC50,UO-31,52800 nM
same,GI50,A498 [6],1110 nM
same,LC50,T47D,> 100000 nM
same,LC50,SK-MEL-5,4020 nM
same,GI50,DU-145,580 nM
same,LC50,UACC-257 [7],44800 nM
same,LC50,SNB-19,31700 nM
same,GI50,TK-10 [8],495 nM
same,GI50,HCT-15 [9],2070 nM
same,LC50,OVCAR-8 [10],92500 nM
same,LC50,A498 [11],5880 nM
same,LC50,KM12,29900 nM
same,GI50,786-0,2380 nM
same,GI50,NCI-H226,1410 nM
same,GI50,SF-539,965 nM
same,GI50,COLO 205,1080 nM
same,GI50,Malme-3M,461 nM
same,GI50,NCI-H23,1500 nM

# — ChEMBL document CHEMBL1806473, “Structure-based optimization of click-based histone deacetylase inhibitors” (Eur J Med Chem, 2011)
